Results as given in ChEMBL document CHEMBL1142169, “In vitro antibacterial activity of the pyrrolopyrazolyl-substituted oxazolidinone RWJ-416457” (2007).
Converted amounts (≈) assume the structure as drawn.

Tests used:
Type in all cases: functional
Staphylococcus aureus [1] = test: Antibacterial activity against Staphylococcus aureus
Outline: (§1)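 MIC by CLSI (formerly NCCLS) broth microdilution for aerobically growing bacteria.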

Staphylococcus aureus [2] = test: Antibacterial activity against methicillin-susceptible Staphylococcus aureus; outline: as §1
Staphylococcus aureus [3] = test: Antibacterial activity against methicillin-resistant Staphylococcus aureus; outline: as §1
Staphylococcus aureus [4] = test: Antibacterial activity against vancomycin-intermediate methicillin-resistant Staphylococcus aureus; outline: as §1
Staphylococcus aureus [5] = test: Antibacterial activity against community-acquired methicillin-resistant Staphylococcus aureus; outline: as §1
Staphylococcus [6] = test: Antibacterial activity against coagulase-negative staphylococci; outline: as §1
Staphylococcus [7] = test: Antibacterial activity against methicillin-susceptible coagulase-negative staphylococci; outline: as §1
Staphylococcus [8] = test: Antibacterial activity against methicillin-resistant coagulase-negative staphylococci; outline: as §1
Enterococcus faecium = test: Antibacterial activity against linezolid-susceptible Enterococcus faecium; outline: as §1
Enterococcus faecalis [9] = test: Antibacterial activity against linezolid-susceptible Enterococcus faecalis; outline: as §1
Streptococcus pyogenes = test: Antibacterial activity against macrolide-resistant Streptococcus pyogenes; outline: as §1
Streptococcus pneumoniae [10] = test: Antibacterial activity against Streptococcus pneumoniae; outline: as §1
Streptococcus pneumoniae [11] = test: Antibacterial activity against penicillin-resistant Streptococcus pneumoniae; outline: as §1
Streptococcus pneumoniae [12] = test: Antibacterial activity against macrolide-resistant Streptococcus pneumoniae; outline: as §1
Streptococcus pneumoniae [13] = test: Antibacterial activity against fluoroquinolone-resistant Streptococcus pneumoniae; outline: as §1
Moraxella catarrhalis = test: Antibacterial activity against Moraxella catarrhalis
Outline: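 MIC determined by the CLSI (formerly NCCLS) broth microdilution procedure for aerobically growing bacteria.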

Legionella pneumophila = test: Antibacterial activity against Legionella pneumophila
Outline: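 L. pneumophila broth microdilution. Inoculum suspended in buffered yeast extract broth and added to wells holding serial antibiotic dilutions. Incubated aerobically at 34°C to 36°C for 48 h. MIC taken as the lowest concentration inhibiting visible growth.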

[14] = tested on: Mycoplasmoides pneumoniae; test: Antibacterial activity against Mycoplasma pneumoniae
Outline: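 Microbroth MIC following Waites et al. Isolates were titred in SP4 glucose broth by serial 10-fold dilution to count color changing units. Drug was serially diluted in antibiotic-free SP4 glucose broth and inoculated at 104 CCU/ml, then incubated at 35°C until control wells changed color. The MIC was the lowest concentration preventing color change.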

Staphylococcus aureus [15] = test: Antibacterial activity against methicillin-resistant Staphylococcus aureus OC 2878 by time kill experiments
Outline: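 Time-kill by CLSI methodology with drug at four times the MIC against MRSA OC 2878, alongside a drug-free control culture. Viable counts were followed over time.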

Enterococcus faecalis [16] = test: Antibacterial activity against Enterococcus faecalis ATCC 51922 by time kill experiments
Outline: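 Time-kill curves run per CLSI methodology, with drug at four times the MIC measured for the isolate. Growth in drug-containing medium was followed alongside a drug-free control medium over time.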

Row | SMILES | MIC50 (Staphylococcus aureus [1]) [µg/mL] | MIC90 (Staphylococcus aureus [1]) [µg/mL] | MIC50 (Staphylococcus aureus [2]) [µg/mL] | MIC90 (Staphylococcus aureus [2]) [µg/mL] | MIC50 (Staphylococcus aureus [3]) [µg/mL] | MIC90 (Staphylococcus aureus [3]) [µg/mL] | MIC50 (Staphylococcus aureus [4]) [µg/mL] | MIC90 (Staphylococcus aureus [4]) [µg/mL] | MIC50 (Staphylococcus aureus [5]) [µg/mL] | MIC90 (Staphylococcus aureus [5]) [µg/mL] | MIC50 (Staphylococcus [6]) [µg/mL] | MIC90 (Staphylococcus [6]) [µg/mL] | MIC50 (Staphylococcus [7]) [µg/mL] | MIC90 (Staphylococcus [7]) [µg/mL] | MIC50 (Staphylococcus [8]) [µg/mL] | MIC90 (Staphylococcus [8]) [µg/mL] | MIC50 (Enterococcus faecium) [µg/mL] | MIC90 (Enterococcus faecium) [µg/mL] | MIC50 (Enterococcus faecalis [9]) [µg/mL] | MIC90 (Enterococcus faecalis [9]) [µg/mL] | other results
1 | CC(=O)NC[C@H]1CN(c2ccc(N3Cc4cn(C)nc4C3)c(F)c2)C(=O)O1 | 1 (≈ 2.68 µM) | 2 (≈ 5.36 µM) | 1 (≈ 2.68 µM) | 2 (≈ 5.36 µM) | 1 (≈ 2.68 µM) | 2 (≈ 5.36 µM) | 0.5 (≈ 1.34 µM) | 2 (≈ 5.36 µM) | 1 (≈ 2.68 µM) | 2 (≈ 5.36 µM) | 0.5 (≈ 1.34 µM) | 1 (≈ 2.68 µM) | 0.5 (≈ 1.34 µM) | 0.5 (≈ 1.34 µM) | 0.5 (≈ 1.34 µM) | 1 (≈ 2.68 µM) | 1 (≈ 2.68 µM) | 1 (≈ 2.68 µM) | 0.5 (≈ 1.34 µM) | 1 (≈ 2.68 µM) | MIC50 (Streptococcus pyogenes): 0.5 µg/mL (≈ 1.34 µM); MIC90 (Streptococcus pyogenes): 0.5 µg/mL (≈ 1.34 µM); MIC50 (Streptococcus pneumoniae [10]): 0.5 µg/mL (≈ 1.34 µM); MIC90 (Streptococcus pneumoniae [10]): 0.5 µg/mL (≈ 1.34 µM); MIC50 (Streptococcus pneumoniae [11]): 0.5 µg/mL (≈ 1.34 µM); MIC90 (Streptococcus pneumoniae [11]): 0.5 µg/mL (≈ 1.34 µM); MIC50 (Streptococcus pneumoniae [12]): 0.5 µg/mL (≈ 1.34 µM); MIC90 (Streptococcus pneumoniae [12]): 0.5 µg/mL (≈ 1.34 µM); MIC50 (Streptococcus pneumoniae [13]): 0.5 µg/mL (≈ 1.34 µM); MIC90 (Streptococcus pneumoniae [13]): 0.5 µg/mL (≈ 1.34 µM); MIC50 (Moraxella catarrhalis): 2 µg/mL (≈ 5.36 µM); MIC90 (Moraxella catarrhalis): 4 µg/mL (≈ 10.7 µM); MIC50 (Legionella pneumophila): 4 µg/mL (≈ 10.7 µM); MIC90 (Legionella pneumophila): 8 µg/mL (≈ 21.4 µM); MIC50 [14]: 16 µg/mL (≈ 42.9 µM); MIC90 [14]: 32 µg/mL (≈ 85.7 µM); MIC (Staphylococcus aureus [15]): 1 µg/mL (≈ 2.68 µM); MIC (Enterococcus faecalis [16]): 1 µg/mL (≈ 2.68 µM)
2 | CC[C@H]1OC(=O)[C@H](C)[C@@H](O[C@H]2C[C@@](C)(OC)[C@@H](O)[C@H](C)O2)[C@H](C)[C@@H](O[C@@H]2O[C@H](C)C[C@H](N(C)C)[C@H]2O)[C@](C)(O)C[C@@H](C)C(=O)[C@H](C)[C@@H](O)[C@]1(C)O [ERYTHROMYCIN] | – | – | – | – | – | – | – | – | – | – | – | – | – | – | – | – | – | – | – | – | MIC50 (Streptococcus pyogenes): 8 µg/mL (≈ 10.9 µM); MIC90 (Streptococcus pyogenes): > 16 µg/mL; MIC50 (Streptococcus pneumoniae [12]): 4 µg/mL (≈ 5.45 µM); MIC90 (Streptococcus pneumoniae [12]): > 16 µg/mL; MIC50 (Moraxella catarrhalis): 0.25 µg/mL (≈ 0.341 µM); MIC90 (Moraxella catarrhalis): 0.25 µg/mL (≈ 0.341 µM)
3 | C[C@H]1COc2c(N3CCN(C)CC3)c(F)cc3c(=O)c(C(=O)O)cn1c23.C[C@H]1COc2c(N3CCN(C)CC3)c(F)cc3c(=O)c(C(=O)O)cn1c23.O [LEVOFLOXACIN] | – | – | – | – | – | – | – | – | – | – | – | – | – | – | – | – | – | – | – | – | MIC50 (Streptococcus pneumoniae [13]): 16 µg/mL; MIC90 (Streptococcus pneumoniae [13]): > 16 µg/mL; MIC50 (Legionella pneumophila): 0.12 µg/mL; MIC90 (Legionella pneumophila): 0.5 µg/mL; MIC50 [14]: 0.5 µg/mL; MIC90 [14]: 1 µg/mL
4 | CC(=O)NC[C@H]1CN(c2ccc(N3CCOCC3)c(F)c2)C(=O)O1 [LINEZOLID] | 4 (≈ 11.9 µM) | 4 (≈ 11.9 µM) | 2 (≈ 5.93 µM) | 4 (≈ 11.9 µM) | 4 (≈ 11.9 µM) | 4 (≈ 11.9 µM) | 1 (≈ 2.96 µM) | 4 (≈ 11.9 µM) | 4 (≈ 11.9 µM) | 4 (≈ 11.9 µM) | 2 (≈ 5.93 µM) | 2 (≈ 5.93 µM) | 1 (≈ 2.96 µM) | 2 (≈ 5.93 µM) | 2 (≈ 5.93 µM) | 2 (≈ 5.93 µM) | 2 (≈ 5.93 µM) | 4 (≈ 11.9 µM) | 2 (≈ 5.93 µM) | 2 (≈ 5.93 µM) | MIC50 (Streptococcus pyogenes): 1 µg/mL (≈ 2.96 µM); MIC90 (Streptococcus pyogenes): 2 µg/mL (≈ 5.93 µM); MIC50 (Streptococcus pneumoniae [10]): 1 µg/mL (≈ 2.96 µM); MIC90 (Streptococcus pneumoniae [10]): 1 µg/mL (≈ 2.96 µM); MIC50 (Streptococcus pneumoniae [11]): 1 µg/mL (≈ 2.96 µM); MIC90 (Streptococcus pneumoniae [11]): 1 µg/mL (≈ 2.96 µM); MIC50 (Streptococcus pneumoniae [12]): 1 µg/mL (≈ 2.96 µM); MIC90 (Streptococcus pneumoniae [12]): 1 µg/mL (≈ 2.96 µM); MIC50 (Streptococcus pneumoniae [13]): 0.5 µg/mL (≈ 1.48 µM); MIC90 (Streptococcus pneumoniae [13]): 1 µg/mL (≈ 2.96 µM); MIC50 (Moraxella catarrhalis): 8 µg/mL (≈ 23.7 µM); MIC90 (Moraxella catarrhalis): 8 µg/mL (≈ 23.7 µM); MIC50 (Legionella pneumophila): 4 µg/mL (≈ 11.9 µM); MIC90 (Legionella pneumophila): 16 µg/mL (≈ 47.4 µM); MIC50 [14]: > 64 µg/mL; MIC90 [14]: > 64 µg/mL
5 | Cc1onc(-c2ccccc2)c1C(=O)N[C@@H]1C(=O)N2[C@@H]1SC(C)(C)[C@@H]2C(=O)O [OXACILLIN] | – | – | – | – | > 32 | > 32 | > 32 | > 32 | 32 (≈ 79.7 µM) | 32 (≈ 79.7 µM) | > 16 | > 16 | 0.12 (≈ 0.299 µM) | 0.25 (≈ 0.623 µM) | > 16 | > 16 | – | – | – | – | –
6 | CC1(C)S[C@@H]2[C@H](NC(=O)Cc3ccccc3)C(=O)N2[C@H]1C(=O)O [PENICILLIN G] | – | – | – | – | – | – | – | – | – | – | – | – | – | – | – | – | – | – | – | – | MIC50 (Streptococcus pneumoniae [11]): 2 µg/mL (≈ 5.98 µM); MIC90 (Streptococcus pneumoniae [11]): 4 µg/mL (≈ 12 µM)
7 | CN[C@H](CC(C)C)C(=O)N[C@H]1C(=O)N[C@@H](CC(N)=O)C(=O)N[C@H]2C(=O)N[C@H]3C(=O)N[C@H](C(=O)N[C@H](C(=O)O)c4cc(O)cc(O)c4-c4cc3ccc4O)[C@H](O)c3ccc(c(Cl)c3)Oc3cc2cc(c3O[C@@H]2O[C@H](CO)[C@@H](O)[C@H](O)[C@H]2O[C@H]2C[C@](C)(N)[C@H](O)[C@H](C)O2)Oc2ccc(cc2Cl)[C@H]1O [VANCOMYCIN] | 1 (≈ 0.69 µM) | 4 (≈ 2.76 µM) | 1 (≈ 0.69 µM) | 2 (≈ 1.38 µM) | 1 (≈ 0.69 µM) | 4 (≈ 2.76 µM) | 4 (≈ 2.76 µM) | 8 (≈ 5.52 µM) | 1 (≈ 0.69 µM) | 1 (≈ 0.69 µM) | 2 (≈ 1.38 µM) | 4 (≈ 2.76 µM) | 2 (≈ 1.38 µM) | 4 (≈ 2.76 µM) | 2 (≈ 1.38 µM) | 4 (≈ 2.76 µM) | > 16 | > 16 | 4 (≈ 2.76 µM) | > 16 | –
